Screening data deposited in PubChem by several laboratories.
T cruzi repl: T. cruzi replication inhibition | inhibition, % (no concentration beside the values) | T. cruzi beta-gal in NIH3T3, luminescence, 90 h | 1.4% of 300,000 active;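 active = mean inhibition across valid replicates above about 55%, limit read from the data; inconclusive = mean below that limit but half or more replicates reach it; inactive = mean below it, under half of replicates reach it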;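 also: signal also drops with host cell toxicity which is not excluded here; 0% = plate median of DMSO wells and 100% = zero luminescence signal; higher percent means less beta-gal luminescence so fewer parasites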
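Read-out: Parasite load inhibition, % | Test system: Mouse NIH/3T3 fibroblasts infected with β-gal-expressing T. cruzi Tulahuen C4 | Amount: 5,000 cells/well | Medium: DMEM, 2% fetal bovine serum | Signal: GalScreen β-gal luminescence, detergent lysis, 60 min | Timing: 3 h attach, ≥90 h co-culture | Also added: Tulahuen C4 trypomastigotes, 5000/well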
Calb FLC: C. albicans growth modulation with fluconazole; C. albicans CaCi-2 + fluconazole, Alamar Blue growth, 48 h; growth inhibition, % (no concentration beside the values); 0.57% of 300,000 active; AID 1979;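 active = growth inhibition above about 58% in most replicates, limit read from the data, passing the limit was not always enough; inconclusive = exactly half the replicates above a set limit; inactive = most replicates below a set limit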;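 also: all wells also contain fluconazole at 8 µg/ml as a sub-toxic cotreatment; 0% = median of DMSO wells and 100% = median of geldanamycin control wells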
Mdm2-MdmX inh: human Mdm2/MdmX binding inhibition | O15151+Q00987 | SaOS-2 split-luciferase Mdm2/MdmX complementation, luminescence | inhibition, % at 8 µM | 3% of 330,000 active;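 active = inhibition of at least 50% at 8 µM in the primary screen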
Target sequence (O15151 whole entry, looked up): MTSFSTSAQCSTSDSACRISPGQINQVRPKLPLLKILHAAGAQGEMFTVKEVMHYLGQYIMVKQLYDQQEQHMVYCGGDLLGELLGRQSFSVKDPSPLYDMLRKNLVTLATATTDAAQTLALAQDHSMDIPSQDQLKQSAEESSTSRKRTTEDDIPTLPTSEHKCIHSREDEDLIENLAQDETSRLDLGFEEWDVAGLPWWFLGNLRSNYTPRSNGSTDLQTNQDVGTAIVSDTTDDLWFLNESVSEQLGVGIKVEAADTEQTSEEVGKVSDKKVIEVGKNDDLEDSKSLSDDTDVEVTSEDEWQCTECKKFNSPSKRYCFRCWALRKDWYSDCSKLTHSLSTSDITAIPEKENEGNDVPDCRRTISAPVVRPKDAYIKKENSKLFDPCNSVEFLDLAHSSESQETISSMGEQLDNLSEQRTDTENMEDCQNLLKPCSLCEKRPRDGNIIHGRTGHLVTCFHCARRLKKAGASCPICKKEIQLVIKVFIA
Target sequence (Q00987 whole entry, looked up): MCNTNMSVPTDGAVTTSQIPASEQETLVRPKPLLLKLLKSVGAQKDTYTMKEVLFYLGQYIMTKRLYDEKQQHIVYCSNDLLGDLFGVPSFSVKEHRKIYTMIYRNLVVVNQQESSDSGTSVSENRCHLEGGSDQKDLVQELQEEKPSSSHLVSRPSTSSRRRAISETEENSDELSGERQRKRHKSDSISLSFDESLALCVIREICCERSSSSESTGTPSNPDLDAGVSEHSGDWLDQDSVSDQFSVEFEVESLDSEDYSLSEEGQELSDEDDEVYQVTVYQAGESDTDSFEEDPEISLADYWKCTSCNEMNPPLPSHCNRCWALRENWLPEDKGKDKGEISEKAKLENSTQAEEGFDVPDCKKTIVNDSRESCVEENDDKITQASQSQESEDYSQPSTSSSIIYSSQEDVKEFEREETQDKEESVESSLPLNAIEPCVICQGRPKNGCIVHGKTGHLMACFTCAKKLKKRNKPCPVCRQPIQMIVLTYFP
CSC inhib: cancer stem cell inhibition. inhibition, % at 7.5 µM. 1.1% of 300,000 active. cancer stem cell-like cells viability, luminescence; in the data active = inhibition above about 75%; inconclusive = no clear call, values can overlap the other calls; tested in HMLE shEcad cells
Beta cell apopt: beta cell apoptosis inhibition; INS-1E cytokine-induced death, ATP luminescence, 48 h; percent of positive-control rescue, neutral wells zero; protection from apoptosis, % (test concentration not listed); 0.8% of 300,000 active;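 active = Every replicate reaches about 75%, or at least half do and their mean reaches it too, limit read from the data; inconclusive = At least half of replicates reach the limit but their mean does not; inactive = Under half of replicates reach the limit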;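 also: 0% = cytokine-treated negative control wells and 100% = positive control rescue; higher means more ATP so stronger rescue from cytokine killing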
SKKanGAS inh: blocks kanamycin growth of S. pyogenes SKKanGAS strain | BacTiter-Glo, 6 h | inhibition, % at 7.5 µM | 1.3% of 300,000 active;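 active = mean replicate score, as percent of positive control median, at least 50; inconclusive = mean below 50 but one replicate at or above 50; inactive = mean and every replicate below 50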;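 also: strain carries kanamycin resistance gene driven by streptokinase promoter and grows in 40 µg/ml kanamycin; loss of luminescence reflects streptokinase promoter inhibition or plain growth inhibition; 0% = median of DMSO wells and 100% = positive control at its reference dose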
Mdm2 MdmX conf: confirmation of human Mdm2/MdmX interaction inhibitors; 55% of 10,000 active; shares compounds with Mdm2-MdmX inh; AID 489028; inhibition, % at 8 µM; Mdm2-MdmX binding, luminescent assay; in the data active = inhibition above about 40%
Full FLuc ctr: counter-screen for Mdm2/MdmX inhibitors: full-length luciferase | 77% of 6,200 active | shares compounds with Mdm2-MdmX inh | SaOS-2 full-length luciferase counterscreen, luminescence | AID 504607 | inhibition, % at 8 µM;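 active = mean inhibition at 8 µM reaching about 37%, which flags the compound as non-specific, limit read from the data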;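 also: p53-null SaOS-2 cells with luciferase driven by a doxycycline-inducible promoter; compound on cells about two nights before reading with doxycycline added after day one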
An asterisk follows results filed as active; u = inconclusive; x = no result given. Hits are enriched below; roughly 5.7% of the tested compounds scored in any of these assays.

SMILES | T cruzi repl | Calb FLC | Mdm2-MdmX inh | CSC inhib | Beta cell apopt | SKKanGAS inh | Mdm2 MdmX conf | others
Cc1cccc2c1cnn2C(=O)CCC(=O)NCC(C)c1ccccc1 (stereo not drawn) | -11 | -1 | 13 | -2 | 1 | 5 | x
C=CCn1c(C)c(/C=C/c2cc[n+](C)cc2)c2ccccc21 | 74* | -10 | 64* | 15 | 97* | -4 | 41* | Full FLuc ctr=69*
CC(=O)Nc1ccc(NC2=CC(=O)c3ccccc3C2=O)cc1 | 5 | -7 | -19 | 17 | 18 | 2 | x
CCCCn1c(SCC(=O)NNC(=O)c2ccccc2)n[nH]c1=O | x | x | 4 | 4 | -3 | x | x
CN(C)N1C(N)=C(C#N)C(c2ccc(Br)cc2)C2=C1CC(C)(C)CC2=O (stereo not drawn) | 14 | 0 | 11 | -2 | 11 | 3 | x
CN1CCN(C(c2cccc(Cl)c2)c2ccccc2Cl)CC1 (stereo not drawn) | 40 | -8 | 55* | -2 | 0 | 11 | 44* | Full FLuc ctr=65*
COc1cc(NC(=O)c2cccc3c2C(=O)N(Cc2cccnc2)C3)cc(OC)c1OC | -2 | 2 | 52* | 23 | -6 | -9 | 48* | Full FLuc ctr=95*
COc1cccc(/C=C2\SC(=S)N(CCC(=O)NCCc3ccc(O)cc3)C2=O)c1 | -21 | x | 99* | 51 | -19 | 6 | 84* | Full FLuc ctr=35
CCOC(=O)Cc1nnc(NC(=O)C(CC)Sc2nc(C)cc(=O)[nH]2)s1 (stereo not drawn) | -15 | -2 | -8 | -5 | -4 | -1 | x
CCc1nc2ccccc2c(C(=O)OCc2nc3ccccc3c(=O)[nH]2)c1C | x | x | 17 | 52 | -7 | x | x
Nc1nc(Nc2cccc3ccccc23)nc(C2CCCC2=O)n1 (stereo not drawn) | 5 | -1 | 28 | 3 | 5 | 6 | x
O=C(c1ccccc1[N+](=O)[O-])N1CCN(c2ccc(N3CCOCC3)nn2)CC1 | -5 | 1 | 9 | -4 | -2 | -3 | x
CCOc1ccccc1C1C(C(=O)OC)=C(N)OC2=C1C(=O)CCC2 (stereo not drawn) | 3 | -1 | -18 | x | x | -1 | x
COc1ccc(CN2CCC(n3nccc3NC(=O)C3CC3)CC2)cc1O | -13 | -1 | -2 | 4 | -7 | -1 | x
Cc1cc(O)c(C)c(O)c1/C=N/NC(=O)c1cccnc1 | 6 | -4 | 57* | 46 | x | -1 | 45* | Full FLuc ctr=69*
COc1cc(C(=O)N/N=C(\Cc2ncc[nH]2)c2ccccc2)cc(OC)c1OC | x | -22 | 54* | 91* | 34 | x | 50* | Full FLuc ctr=24
COC(=O)/C=C/c1cnc[nH]1 | -10 | 3 | -17 | -14 | -2 | -3 | x
Cc1sc(NC(=O)CSc2nnc(COc3ccc(Cl)cc3)n2C)c(C#N)c1C | 12 | 6 | 52* | 6 | 3 | -21 | 34
COc1cccc(/C=C2/SC(=S)N(CCC(=O)N3CCOCC3)C2=O)c1 | -23 | -1 | 53* | x | -59 | 3 | 15
O=C(O)CN(c1cccc(C(F)(F)F)c1)S(=O)(=O)c1ccccc1 | -17 | 1 | -8 | 0 | -1 | 4 | x
CCOC(=O)/C(=C\c1cccc(O)c1)c1nc2sc(C)c(C)c2c(=O)[nH]1 | -10 | 11 | 82* | 60 | -27 | 41 | 35 | Full FLuc ctr=27
CC[C@]12c3[nH]c4cc(CCC(=O)N(C)C)ccc4c3CCN1C(=O)[C@@H](CC(=O)NC/C=C(\C)CCC=C(C)C)C[C@@H]2C(=O)N1CCN(C(=O)c2ccco2)CC1 | x | x | 93* | x | x | x | 59* | Full FLuc ctr=59*
COC(=O)c1cc(OC)c(OC)cc1NC(=S)NC(=O)c1ccco1 | -18 | 2 | 17 | -3 | 2 | -1 | x
COc1ccc(CN(C)C(C)C(=O)Nc2ccc(S(=O)(=O)N3CCCCC3)cc2)cc1F (stereo not drawn) | x | x | -18 | x | 1 | x | x
Cc1ccc(OCCCN2CCOCC2)cc1 | 7 | 11 | 14 | -21 | -6 | -5 | x
SMILES | T cruzi repl | Calb FLC | Mdm2-MdmX inh | CSC inhib | Beta cell apopt | SKKanGAS inh | Mdm2 MdmX conf | others
Cn1c(=O)c(C(=O)Nc2ccccn2)c(O)c2ccccc21 | -13 | -2 | 67* | 15 | 22 | -5 | 60* | Full FLuc ctr=29
COc1ccc(C2CC(c3cccs3)=NN2C(=O)CCl)cc1OC (stereo not drawn) | 62* | 21 | 99* | 72 | -36 | 2 | 100* | Full FLuc ctr=49*
Cc1ccc(C(C(=O)NCc2ccccc2)N(Cc2cccs2)C(=O)c2ccc3c(c2)OCCO3)cc1 (stereo not drawn) | 14 | 20 | 79* | 44 | 8 | 22 | 78* | Full FLuc ctr=69*
CCOC(=O)Cc1c(C)nc2c(C#N)c[nH]n2c1=O | -7 | u | -3 | x | x | 1 | x
Cn1nc(-c2ccc(N3CCCCC3)c(NC(=O)c3ccco3)c2)c2ccccc2c1=O | 66* | 9 | 88* | 25 | 17 | 31 | 44* | Full FLuc ctr=41*
Cc1ccnc(NC(=O)CSc2cc(=O)n(C)c3ccccc23)c1 | 13 | -22 | 83* | u | -15 | -5 | 76* | Full FLuc ctr=127*
CC(=O)c1ccc(N2CCN(C(=O)c3cc(-c4ccncc4)nc4ccc(Br)cc34)CC2)cc1 | 52 | 2 | 58* | 13 | 7 | -2 | 37 | Full FLuc ctr=105*
O=C(CSc1nc(C2CC2)nc2ccccc12)Nc1ccccc1 | 18 | -6 | 30 | 10 | -12 | 2 | x
Cc1cc2nc(-c3ccc(SCC(=O)Nc4ccc(S(=O)(=O)N5CCCC5)cc4)nc3)[nH]c2cc1C | 10 | -4 | 69* | 22 | 8 | 24 | -8
Cc1cc(NC(=O)NC(=O)c2ccccc2F)no1 | 3 | 0 | -25 | -1 | 0 | 33 | x
Cn1c(=O)cc(OCCCC(=O)NCc2ccc(F)cc2Cl)c2ccccc21 | 0 | -12 | 57* | -7 | -2 | -6 | 20
CCOC(=O)c1sc(NC(=O)CN2C(=O)c3cccc4cccc(c34)C2=O)nc1C | 2 | -13 | 73* | 7 | -5 | -3 | 13
CCN(CC)CCNC(=O)c1c(C)n(-c2ccccc2)c2cc(Br)c(OC)cc12 | 17 | 12 | 81* | 6 | 11 | -1 | 38 | Full FLuc ctr=38*
O=S(=O)(Nc1cccnc1)c1cccc(C(F)(F)F)c1 | -9 | 34 | 7 | -4 | -2 | -5 | x
C=C(C)COc1ccc(-c2n[nH]c(C)c2-c2ccc(Br)cc2)c(O)c1 | 28 | -3 | 86* | 101* | -2 | 99* | 56* | Full FLuc ctr=51*
